Screening results from PubChem BioAssay.
An excerpt weighted towards active compounds, which were near 2.6% of everything screened.
S1P3 agonist – agonists of human S1P3 receptor; Q99500; S1P3 NFAT-BLA reporter cells, agonism, FRET ratio; relative to 1 µM S1P, basal subtracted; activation, % at 4.5 µM; actives 0.1% (n = 60,000); AID 373;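 active = activation above the screen-wide mean plus 3 SD, cut at about 4.5% in these data, passing the limit was not always enough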
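Material: Human S1P3 NFAT-BLA reporter CHO cells | Incubation: Overnight plating, 4 h compound 37 °C, 2 h substrate RT | Signal: FRET β-lactamase substrate fluorescence, excitation 405 nm, 460/535 nm emission ratio, background-subtracted | Compound: 4.5 µM final, single dose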
5-HT1A blocker – blocks the human serotonin 5-HT1a receptor; P08908; CHO 5-HT1a Ga15 NFAT-bla reporter, antagonist mode; inhibition, % at 10 µM; actives 0.68% (n = 62,000);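 active = inhibition above the mean of all tested compounds plus 3 SD, cut at about 43% in these data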;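 note: receptor stimulated by 5-CT agonist at 100 nM near EC80; beta-lactamase reporter measured by ratiometric fluorescence of a cleavable substrate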
HTR1E antagonist – 5-HT1E (human) receptor antagonism. P28566. CHO 5-HT1E Ga15 NFAT-bla reporter, FRET, antagonist. inhibition, % at 6 µM. actives 0.99% (n = 65,000). AID 571;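 active = inhibition above a set limit, the mean inhibition across every tested compound plus 3 SD, cut at about 29% in these data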;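 note: signal is the 460 over 535 nm emission ratio of beta-lactamase substrate; 0% = agonist plus DMSO wells and 100% = wells without agonist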
Target sequence (P28566 whole entry, looked up): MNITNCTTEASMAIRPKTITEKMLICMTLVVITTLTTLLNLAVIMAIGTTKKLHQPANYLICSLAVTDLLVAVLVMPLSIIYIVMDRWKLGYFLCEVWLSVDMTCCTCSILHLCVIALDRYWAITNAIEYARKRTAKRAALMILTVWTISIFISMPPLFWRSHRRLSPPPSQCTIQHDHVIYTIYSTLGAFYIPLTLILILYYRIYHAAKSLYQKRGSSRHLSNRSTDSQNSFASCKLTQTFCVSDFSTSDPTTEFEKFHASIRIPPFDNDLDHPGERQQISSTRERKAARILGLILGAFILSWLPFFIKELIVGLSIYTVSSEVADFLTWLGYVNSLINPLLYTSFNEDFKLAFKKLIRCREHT
5HT1a ag – 5-HT1a (human) receptor agonism; actives 0.56% (n = 65,000); CHO 5-HT1a Ga15 NFAT-bla reporter, FRET ratio; 0% basal, 100% maximal reference agonist; activation, % at 10 µM; P08908; AID 567;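 active = activation above the screen-wide mean activation plus 3 SD, cut at about 19% in these data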;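 note: 0% = DMSO wells and 100% = 5-CT at EC100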
HTR1E agonist – 5-HT1E (human) receptor agonism; activation, % at 6 µM; actives 0.69% (n = 65,000); CHO 5-HT1E Ga15 NFAT-bla reporter, FRET; 0% DMSO wells, 100% control agonist wells; P28566;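 active = activation above a set limit, the screen-wide mean activation plus 3 SD, cut at about 8.5% in these data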;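 note: 100% = positive control agonist at 1 µM giving full maximal response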
The depositor's hits bear a star; . = no result shown.

SMILES	S1P3 agonist	5-HT1A blocker	HTR1E antagonist	5HT1a ag	HTR1E agonist
N#CCCNc1ccc(OCCC#N)cc1	-1	4	-11	-3	0
COc1ccccc1N1CCN(CCCNC(=O)Nc2ccccc2C)CC1	.	82*	9	0	3
CCNc1nc2c(c(=O)n(Cc3ccccc3)c(=O)n2C)n1Cc1ccccc1	0	0	0	37*	0
Cc1c(C(=O)OCc2ccccc2)[nH]c2c1C(=O)CC(c1ccco1)C2 (stereo not given)	-1	58*	84*	1	-1
O=C(OCn1nnc2ccccc2c1=O)c1cc2ccccc2o1	-1	-5	2	-4	1
Cn1c(=O)cc(OCC(=O)NCCCN2CCN(c3cccc(Cl)c3)CC2)c2ccccc21	0	28	2	1	9.3*
CCOC(=O)c1c(CN2CCCCC2)oc2ccc(OC)cc12	0	.	1	21*	0
COc1ccccc1NC(=O)CSc1nnc(-c2ccncc2)n1CC1CCCO1 (stereo not given)	0	-15	-5	37*	-1
COc1ccc2[nH]c3nc(SCc4nnc(-c5ccc(C)cc5)o4)nnc3c2c1	-2	0	5	-2	0
C=CCn1c(=O)/c(=C/c2cc(OC)c(OC)c(OC)c2)s/c1=C(/C#N)c1nc2ccccc2n1C	.	-11	20	2	0
Cc1sc2nc(CN3CCOCC3)nc(NS(=O)(=O)c3ccc4c(c3)OCCO4)c2c1C	0	1	8	-3	1
N/C(=N\c1nc2ccccc2o1)NC(=O)c1ccccc1NC(=O)c1ccccc1	-2	.	-18	1	0
CCCSc1ccc2nc(NC(=O)OC)[nH]c2c1	-5	.	42*	-5	-1
Cc1ccnc(NC(=O)CCCOc2cc(=O)n(C)c3ccccc23)c1	-1	66*	20	0	-1
CC(=O)N1CCc2cc(S(=O)(=O)CCC(=O)N3CCN(C(=O)c4ccco4)CC3)ccc21	-1	2	31*	-1	0
N#CC1=C2SCC(O)(c3ccccc3)N2C(=O)CC1c1cccs1 (stereo not given)	-1	29	34*	-3	-1
CCC(CC)C(=O)Nc1cc(=O)n(C)c(=O)n1C	1	12	9	36*	0
Cn1c(=O)c2c(nc(Oc3ccc4c(c3)OCO4)n2Cc2ccc(Br)cc2)n(C)c1=O	-2	.	-9	40*	0
CCOC(=O)c1nnn(-c2nonc2N)c1COc1cc(C)c(Cl)c(C)c1	-2	49*	12	-6	-1
COCCOC(=O)C1=C(C)Nc2nc(C)nn2C1c1ccc(F)cc1 (stereo not given)	-1	-3	-1	31*	1
CCC(=O)N1C(C(=O)N2CCCC2)CSC1c1ccc(OC)cc1 (stereo not given)	0	22	1	0	1
N#Cc1nc(-c2ccccc2Cl)oc1N1CCCCC1	-4	.	33*	-1	0
Cc1cc(C2=CC(C)(c3cc(C)oc3C)Nc3nc(C(F)(F)F)nn32)c(C)o1 (stereo not given)	0	60*	16	-5	-1
CCOC(=O)C1(C)NC(c2ccc(OC)cc2OC)C2C(=O)N(c3cccc(OC)c3)C(=O)C21 (stereo not given)	-1	13	15	0	-2
CCOC(=O)c1cc2ccc(OC(=O)c3ccco3)cc2oc1=O	28*	-308	-102	296*	81*
SMILES	S1P3 agonist	5-HT1A blocker	HTR1E antagonist	5HT1a ag	HTR1E agonist
CCOc1ncccc1C(=O)OCC(=O)N1CC(=O)Nc2ccccc21	-1	1	-8	-5	0
COc1ccc(S(=O)(=O)N(CC(=O)NCc2ccco2)C2CCCCC2)cc1OC	-2	11	8	-3	0
COc1ccc(C(C#N)C2(C)OCCO2)cc1OC (stereo not given)	0	1	17	-4	0
CC(C)CN(CC(C)C)C(=O)CS(=O)(=O)Cc1ccccc1	0	-3	-5	-1	0
CC1CC(N(C(=O)c2ccco2)c2ccccc2)c2ccccc2N1 (stereo not given)	1	10	-6	-1	16*
O=C(N1CCN(c2ccccn2)CC1)N1c2ccccc2Sc2ccccc21	-1	48*	37*	0	0
O=C(NCc1ccco1)Nc1ccc(Br)cc1	-1	32	13	0	-1
CC(Oc1ccc(Cl)cc1)C(=O)Nc1nccs1 (stereo not given)	.	10	1	-1	0
